The test system of test [1] is 5637. Description: Cytotoxic activity against human 5637 cell line at 20 uM expressed as percent growth value. It is filed as functional. The gist of the method: (§1)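 Cells in RPMI-1640 with 10% FCS were seeded (1000 cells/well; KYSE-510 500, LCLC-103H 250), then exposed 24 h later for 96 h. Read-out was crystal violet staining of glutaraldehyde-fixed cells at OD 570 nm. Growth (%) = (OD treated − OD at drug addition)/(OD control − OD at drug addition) × 100.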

The subject of test [2] is 5637. The test is described as follows: Growth inhibition against human 5637 cell lines. The settings on record: Homo sapiens. The class given is functional, cell-based. The method, boiled down: (§2)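 Cells were grown in RPMI-1640 with 2 g/L NaHCO3 and 10% FCS at 37 °C in 5% CO2, seeded at 1000 cells/well, and dosed 24 h later at five geometric dilutions for 96 h of continuous exposure. Cells were then glutaraldehyde-fixed and stained with crystal violet, with OD read at 570 nm. IC50 was taken from the dose–response data.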

For a further test, the system named is TERT-RPE1. Description: Compound was tested for growth inhibition against human h-TERTRPE1 cell lines. The class given is functional, cell-based. The settings on record: Homo sapiens, RPE-1. The method, boiled down:
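The noncancerous hTERT-immortalized epithelial line h-TERT-RPE1 was grown in DMEM/F-12 with 2 g/L NaHCO3 and 10% FCS (37 °C, 5% CO2) and seeded at 1000 cells/well. Substance was added 24 h later at five geometric dilutions for 96 h continuously. The read-out was crystal violet staining after glutaraldehyde fixation, OD 570 nm, with IC50 from dose–response.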

The test system of another test is RT-4. Description: Growth inhibition against human RT-4 cell lines. It is filed as functional, cell-based. The settings on record: Homo sapiens, RT-4. The method, boiled down: as §2
Test [3] deals with LCLC-103H cell line. The test is described as follows: Growth inhibition against human LCLC-103H cell lines. The class given is functional, cell-based. The settings on record: Homo sapiens, LCLC-103H. The gist of the method:
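LCLC-103H cells were grown in RPMI-1640 with 2 g/L NaHCO3 and 10% FCS (5% CO2, 37 °C) and plated at 250 cells/well. After 24 h, five geometric dilutions were applied continuously for 96 h. Fixation was with glutaraldehyde, followed by crystal violet staining and OD at 570 nm. IC50 came from the dose–response curves.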

In test [4] the test system is KYSE-70 cell line. The test is described as follows: Cytotoxic activity against human KYSE-70 cell line at 20 uM expressed as percent growth value. It is filed as functional. The method, boiled down: as §1
The test system of test [5] is SISO. Description: Cytotoxic activity against human SISO cell line at 20 uM. The class given is functional. The gist of the method: as §1
Another test relates to MCF7. The test is described as follows: Growth inhibition against human MCF-7 cell lines. It is filed as functional, cell-based. The settings on record: Homo sapiens, MCF7. The gist of the method: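 MCF-7 was cultured in RPMI-1640 with 2 g/L NaHCO3, 10% FCS, 1 mM pyruvate, MEM salts and amino acids. Plating was 1000 cells/well, then after 24 h, 96 h of continuous exposure at five geometric dilutions. Crystal violet staining of glutaraldehyde-fixed cells was read at 570 nm, and IC50 was derived from the dose–response data.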

In a further test the test system is DAN-G. The test is described as follows: Growth inhibition against human DAN-G cell lines. The class given is functional, cell-based. The settings on record: Homo sapiens, DAN-G. The gist of the method:
as §2

The subject of test [6] is SISO. Description: Growth inhibition against human SISO cell lines. The class given is functional, cell-based. The settings on record: Homo sapiens, SISO. The gist of the method: as §2
Test [7] concerns KYSE-70 cell line. The test is described as follows: Growth inhibition against human KYSE-70 cell lines. The class given is functional, cell-based. The settings on record: Homo sapiens, KYSE-70. The gist of the method:
as §2

Another test deals with KYSE-520 cell line. Description: Growth inhibition against human KYSE-520 cell lines. It is filed as functional, cell-based. The settings on record: Homo sapiens, KYSE-520. The gist of the method: as §2
Another test deals with KYSE-510 (human). Description: Growth inhibition against human KYSE-510 cell lines. The settings on record: Homo sapiens, KYSE-510.
Another test has as its system YAPC. The test is described as follows: Compound was tested for growth inhibition against human YAPC cell lines. The class given is functional, cell-based. The settings on record: Homo sapiens, YAPC. The method, boiled down: as §2
The next test deals with RT-112. The test is described as follows: Growth inhibition against human RT-112 cell lines. It is filed as functional, cell-based. The settings on record: Homo sapiens, RT-112. The method, boiled down: as §2
For test [8], the system named is LCLC-103H cell line. The test is described as follows: Cytotoxic activity against human LCLC-103H cell line at 20 uM expressed as percent growth value. The class given is functional. The gist of the method:
as §1

A further test concerns KYSE-510. The test is described as follows: Cytotoxic activity against human KYSE-510 cell line at 20 uM expressed as percent growth value. The class given is functional. The gist of the method: as §1

In general, IC50 refers to the concentration needed to halve the response being measured. High values mean weaker potency in that assay, low ones greater potency in that assay.

For `O=[N+]([O-])c1ccc(/C=C/c2nc3ccccc3[nH]2)s1`, the Activity is on record as 0 in the test on 5637 [1], 0.7 in the test with KYSE-70 cell line [4] and -1.8 with SISO [5]. Also, the 50% inhibitory concentration (IC50) amounted to 0.27 µM in the test on 5637 [2], 0.21 µM in the test with TERT-RPE1, 0.89 µM in the test on RT-4 and 0.56 µM in the test with LCLC-103H cell line [3].
For `N#C/C(=C\c1cccc([N+](=O)[O-])c1)c1nc2ccccc2[nH]1`, the figures for the Activity with 5637 [1], in the test on KYSE-70 cell line [4] and in the test with SISO [5] were 14.4, 55.4 and 54.2, respectively. For the same molecule, the IC50 with 5637 [2] was 15.2 µM; in the test with MCF7, 16.4 µM; in the test with RT-4, 7.68 µM; in the test with LCLC-103H cell line [3], 1.13 µM; with DAN-G, 15.8 µM; in the test with SISO [6], 30.9 µM. This molecule also had an IC50 in the test with KYSE-70 cell line [7] of 22.5 µM.
Consider `N#C/C(=C\c1cccs1)c1nc2ccccc2[nH]1`, for which the results for the Activity in the test with 5637 [1], in the test on KYSE-70 cell line [4] and in the test on SISO [5] were 49.3, 30.8 and 82.4, respectively. In addition, the IC50 stood at 17.8 µM in the test on 5637 [2]; 11.2 µM in the test on MCF7; 14.6 µM in the test on RT-4; 2.5 µM with LCLC-103H cell line [3]; 15 µM in the test with DAN-G; 25.9 µM in the test on SISO [6]. In the test with KYSE-70 cell line [7], this molecule yielded a concentration for half-maximal inhibition (IC50) of 8.78 µM.
Consider `CN(C)c1ccc(/C=C(\C#N)c2nc3ccccc3[nH]2)cc1`, for which the figures for the Activity in the test with 5637 [1], in the test on KYSE-70 cell line [4] and in the test on SISO [5] were 61.1, 124.4 and 95, respectively.
For `N#C/C(=C\c1ccc(OC(F)(F)F)cc1)c1nc2ccccc2[nH]1`, the Activity is 66 with 5637 [1], 96.7 in the test with KYSE-70 cell line [4] and 71.7 in the test on SISO [5].
Regarding `COc1ccc(/C=C(\C#N)c2nc3ccccc3[nH]2)cc1`, the Activity in the test on 5637 [1] was found to be 64.9; in the test with KYSE-70 cell line [4], 75.8; with SISO [5], 72.1.
For the molecule `C/C(=C\c1ccc([N+](=O)[O-])s1)c1nc2ccccc2[nH]1`, the Activity is recorded as 0.5 with 5637 [1], 2.4 in the test on KYSE-70 cell line [4] and -1.3 with SISO [5]. For the same molecule, the IC50 with 5637 [2] turned out to be 3.65 µM; in the test on MCF7, 2.97 µM; in the test on RT-4, 4.67 µM; in the test with LCLC-103H cell line [3], 0.44 µM; in the test with DAN-G it was 3.73 µM; in the test with SISO [6], 3.28 µM. This molecule showed an IC50 with KYSE-70 cell line [7] of 5.11 µM.
On to `N#C/C(=C\c1ccc(C(F)(F)F)cc1)c1nc2ccccc2[nH]1`, for which the Activity worked out at 34.4 in the test on 5637 [1], 69.7 with KYSE-70 cell line [4] and 61.8 in the test on SISO [5]. Further, the IC50 in the test with 5637 [2] was found to be 12.2 µM; with MCF7 it was 9.11 µM; in the test on RT-4, 16.3 µM; in the test on LCLC-103H cell line [3], 1.6 µM; in the test on DAN-G, 17.6 µM; with SISO [6], 14 µM. The IC50 with KYSE-70 cell line [7] turned out to be 15.6 µM.
As to `N#C/C(=C\c1ccco1)c1nc2ccccc2[nH]1`, the Activity with 5637 [1] is reported as 86.1; with KYSE-70 cell line [4], 56.6; in the test with SISO [5], 106.1.
On to `N#C/C(=C\c1ccc([N+](=O)[O-])s1)c1n[nH]c(-c2ccccc2)n1`, for which the half-maximal inhibitory concentration (IC50) stood at 0.57 µM in the test on KYSE-520 cell line; 0.48 µM in the test on 5637 [2]; 0.63 µM in the test on KYSE-510 (human); 0.32 µM with YAPC; 0.68 µM in the test on MCF7; 0.42 µM in the test with TERT-RPE1. Besides, the IC50 with RT-4 was determined as 1.03 µM; in the test on LCLC-103H cell line [3], 0.54 µM; with DAN-G, 0.42 µM; in the test with RT-112, 0.83 µM; in the test on SISO [6] it was 0.89 µM; in the test with KYSE-70 cell line [7], 0.35 µM. The Activity is -6.5 with LCLC-103H cell line [8], -21.7 in the test on KYSE-510 and -9.9 in the test on SISO [5].
As for `N#C/C(=C\c1ccc(C#N)cc1)c1nc2ccccc2[nH]1`, the values for the Activity in the test on 5637 [1], in the test on KYSE-70 cell line [4] and in the test on SISO [5] were 75.6, 99.3 and 99.2, respectively.
Consider `N#C/C(=C\c1ccc([N+](=O)[O-])cc1)c1nc2ccccc2[nH]1`, for which the Activity with 5637 [1] came to 73.9; in the test on KYSE-70 cell line [4], 88; in the test with SISO [5] it was 99.2.

These data come from ChEMBL document CHEMBL1148342, “Synthesis, X-ray crystal structures, stabilities, and in vitro cytotoxic activities of new heteroarylacrylonitriles” (J Med Chem, 2004).
